Data reported in ChEMBL document CHEMBL4665801, “Pyrazole-Based Lactate Dehydrogenase Inhibitors with Optimized Cell Activity and Pharmacokinetic Properties” (J Med Chem, 2020).
Calls of active or inactive are those of the source.

Experiments:
[1] = target: T1, L-lactate dehydrogenase A chain (Homo sapiens, UniProt P00338); assay: Inhibition of recombinant human LDHA using sodium pyruvate as substrate preincubated for 5 mins followed by diaphorase/resazurin addition and measured after 20 mins by fluorescence based assay
[2] = target: T1, L-lactate dehydrogenase A chain; assay: Inhibition of LDHA in human A673 cells assessed as decrease in lactate production incubated for 2 hrs by lactate oxidase-coupled fluorescence based assay; format: cell-based
[3] = test system: A673; assay: Cytotoxicity against human A673 cells assessed as reduction in cell viability after 48 hrs by CellTiter-Glo assay; format: functional, cell-based; conditions: A673, 48 h
[4] = target: T1, L-lactate dehydrogenase A chain; assay: Inhibition of LDHA in human MIA PaCa-2 cells assessed as decrease in lactate production incubated for 2 hrs by lactate oxidase-coupled fluorescence based assay; format: cell-based
[5] = test system: MIA PaCa-2; assay: Cytotoxicity against human MIA PaCa-2 cells assessed as reduction in cell viability after 48 hrs by CellTiter-Glo assay; format: functional, cell-based; conditions: MIA PaCa-2, 48 h
[6] = target: T1, L-lactate dehydrogenase A chain; assay: Inhibition of GS[HiBiT]GS-tagged LDHA (unknown origin) expressed in HEK-293T cells measured after 1 hr by […]; format: cell-based
Procedure, shortened: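 HEK293T cells were transiently transfected for 24 h with CMV-driven LDHA carrying a C-terminal GS[HiBiT]GS tag, then reseeded at 2500 cells/well in DPBS with Ca/Mg and 1 g/L glucose. […] Cells were lysed with NP40, and 11S (100 nM final) plus furimazine was added.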

[7] = target: T1, L-lactate dehydrogenase A chain; assay: Binding affinity to human His-tagged LDHA by SPR analysis
Procedure, shortened: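 SPR on a Mass-1 instrument gave K_D and k_off. Residence time τ was calculated as 1/k_off (s⁻¹).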

[8] = target: L-lactate dehydrogenase B chain (Homo sapiens) (UniProt P07195); assay: Inhibition of recombinant human LDHB using sodium pyruvate as substrate preincubated for 5 mins followed by diaphorase/resazurin addition and measured after 20 mins by fluorescence based assay
[9] = species: Sus scrofa; assay: Inhibition of porcine heart MDH using malic acid as substrate preincubated for 10 mins followed by substrate addition and measured after 5 mins by resazurin based fluorescence based assay; conditions: time 15.0 min
[10] = Oral bioavailability in CD-1 mouse at 50 mg/kg and measured up to 24 hrs by LC/MS-MS analysis; format: ADME, organism-based; conditions: in vivo
Procedure, shortened: (§1)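 Male CD1 mice, about 6–8 weeks old and 20–30 g, were dosed PO at 40 or 50 mg/kg in 0.1 M NaOH in PBS, pH 7–8.5, prepared the same day. Three mice per cohort. Dorsal metatarsal vein blood was collected into heparin at 15, 30 min and 1, 2, 4, 8, 12, 24 h. Plasma was spun at 4 °C, frozen at –75 °C and quantified by LC–MS/MS.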

[11] = Volume of distribution at steady state in CD-1 mouse at 10 mg/kg, iv and measured up to 24 hrs by LC/MS-MS analysis; format: ADME, organism-based; conditions: in vivo
Procedure, shortened: (§2)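 Male CD1 mice, about 6–8 weeks old and 20–30 g, received 10 mg/kg IV in 0.1 M NaOH in PBS adjusted to pH 7–8.5, made fresh on the day of dosing. Three mice per cohort. Blood was taken from the dorsal metatarsal vein at 5, 15, 30 min and 1, 2, 4, 8, 12, 24 h into heparin tubes. Plasma was spun at 4 °C, stored at –75 °C and analysed by LC–MS/MS. For IV dosing Cmax = C0.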

[12] = AUClast in CD-1 mouse at 50 mg/kg, po and measured up to 24 hrs by LC/MS-MS analysis; format: ADME, organism-based; set-up: route oral, dose 50 mg/kg, time <=24; conditions: in vivo; procedure, shortened: as §1
[13] = AUClast in CD-1 mouse at 10 mg/kg, iv and measured up to 24 hrs by LC/MS-MS analysis; format: ADME, organism-based; set-up: route intravenous, dose 10 mg/kg, time <=24; conditions: in vivo; procedure, shortened: as §2
[14] = Cmax in CD-1 mouse at 10 mg/kg, iv and measured up to 24 hrs by LC/MS-MS analysis; format: ADME, organism-based; set-up: route intravenous, dose 10 mg/kg, time <=24; conditions: in vivo; procedure, shortened: as §2
[15] = Cmax in CD-1 mouse at 50 mg/kg, po and measured up to 24 hrs by LC/MS-MS analysis; format: ADME, organism-based; set-up: route oral, dose 50 mg/kg, time <=24; conditions: in vivo; procedure, shortened: as §1
[16] = Terminal half life in CD-1 mouse at 50 mg/kg, po and measured up to 24 hrs by LC/MS-MS analysis; format: ADME, organism-based; conditions: in vivo
Procedure, shortened: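 Male CD1 mice, about 6–8 weeks old and 20–30 g, were dosed PO at 40 or 50 mg/kg in 0.1 M NaOH in PBS, pH 7–8.5, prepared the same day. Three mice per cohort. Plasma was spun at 4 °C, frozen at –75 °C and quantified by LC–MS/MS.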

[17] = Terminal half life in CD-1 mouse at 10 mg/kg, iv and measured up to 24 hrs by LC/MS-MS analysis; format: ADME, organism-based; conditions: in vivo; procedure, shortened: as §2
[18] = test system: Mus musculus; assay: In vivo inhibition of LDH in human A673 cells xenografted athymic nude CrTac:NCr-Foxn1nu mouse assessed as reduction in tumor LDH activity at 50 mg/kg, iv after 6 hrs by UV-VIS spectrometric method relative to control; format: functional
Procedure, shortened: (§3)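 Female athymic nude mice carried SQ A673 flank xenografts (2 million cells) and received a single IV dose of 50 mg/kg in PBS-based vehicle. Four mice per time point were sacrificed at 1, 3, 6 and 24 h. Frozen tumor (10–50 mg) was pulverized and lysed in PBS pH 7.4 with 0.1% Triton X-100 on ice for 1 h. Cleared lysate (10–20 μg) was assayed with 10 mM pyruvate and 0.3 mM final NADH, reading NADH oxidation at 340 nm at 37 °C.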

[19] = test system: Mus musculus; assay: In vivo inhibition of LDH in human A673 cells xenografted athymic nude CrTac:NCr-Foxn1nu mouse assessed as reduction in tumor LDH activity at 50 mg/kg, iv after 1 hr by NADH-based UV-VIS spectrometric method relative to control; format: functional, organism-based; procedure, shortened: as §3
[20] = In vivo inhibition of LDH in human A673 cells xenografted athymic nude CrTac:NCr-Foxn1nu mouse assessed as tumor residual LDH activity at 50 mg/kg, iv after 1 hr by UV-VIS spectrometric method relative to control; format: functional; procedure, shortened: as §3

Chain of L-lactate dehydrogenase B chain (Homo sapiens) (P07195 2-334 limits assumed): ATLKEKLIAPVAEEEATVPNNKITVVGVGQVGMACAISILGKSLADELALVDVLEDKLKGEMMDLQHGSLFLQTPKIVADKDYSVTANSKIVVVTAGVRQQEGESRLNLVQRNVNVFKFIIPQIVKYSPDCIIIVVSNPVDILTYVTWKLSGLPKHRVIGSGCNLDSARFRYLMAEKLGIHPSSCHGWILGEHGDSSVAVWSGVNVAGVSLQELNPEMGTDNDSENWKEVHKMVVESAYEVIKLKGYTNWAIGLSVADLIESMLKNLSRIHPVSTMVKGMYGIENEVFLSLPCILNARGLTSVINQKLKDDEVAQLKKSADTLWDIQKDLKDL

Row | SMILES | IC50 [1] [nM] | IC50 [2] [nM] | IC50 [4] [nM] | IC50 [6] [nM] | inhibition [8] | inhibition [9] | F [10] [%] | Vdss [11] [L/kg] | AUClast [12] [ng·h/mL] | AUClast [13] [ng·h/mL] | Cmax [14] [ng/mL] | Cmax [15] [ng/mL] | beta t1/2 [16] [h] | beta t1/2 [17] [h] | IC50 [3] [nM] | IC50 [5] [nM] | Kd [7] [nM] | inhibition [18] | inhibition [19] | Activity [20] [%]
1 | NS(=O)(=O)c1ccc(Cc2c(-c3ccc(F)c(C#CC4CCCC4)c3)nn(-c3nc(C(=O)O)cs3)c2CC2CC2)cc1F | 22 | 509 | 333 | 112 | Active | inactive | – | – | – | – | – | – | – | – | 100 | 314 | 0.0193 | – | – | –
2 | Cc1ccc(C#Cc2cccc(-c3nn(-c4nc(C(=O)O)cs4)c(CCC4CC4)c3Cc3ccc(S(N)(=O)=O)c(F)c3)c2)s1 | 117 | 174 | 172 | 152 | Active | inactive | 42 | 1.47 | 20030 | 9600 | 58200 | 6850 | 3.7 | 5.8 | 187 | – | – | – | – | –
3 | NS(=O)(=O)c1ccc(Cc2c(-c3ccc(F)c(C#CCC4CCCC4)c3)nn(-c3nc(C(=O)O)cs3)c2CC2CC2)cc1F | 202 | 487 | 424 | 178 | Active | inactive | – | – | – | – | – | – | – | – | 939 | 848 | 0.123 | – | – | –
4 | Cc1ccc(C#Cc2cc(-c3nn(-c4nc(C(=O)O)cs4)c(CCC4CC4)c3Cc3ccc(S(N)(=O)=O)c(F)c3)ccc2F)s1 | 202 | 390 | 197 | 200 | Active | inactive | 37 | 2.5 | 12240 | 6650 | 35300 | 4730 | 3.2 | 6.5 | 218 | 226 | – | Active | Active | –
5 | NS(=O)(=O)c1ccc(Cc2c(-c3cccc(C#Cc4ccc(C5CC5)s4)c3)nn(-c3nc(C(=O)O)cs3)c2CC2CC2)cc1F | 201 | 403 | 434 | 183 | Active | inactive | – | – | – | – | – | – | – | – | 332 | 342 | – | Active | Active | <40
6 | NS(=O)(=O)c1ccc(Cc2c(-c3ccc(F)c(/C=C/C4CCCC4)c3)nn(-c3nc(C(=O)O)cs3)c2CC2CC2)cc1F | 74 | 371 | 149 | 108 | Active | inactive | 83 | 13.3 | 9220 | 2810 | 6440 | 1200 | 3.1 | 5.5 | 488 | 454 | – | Active | Active | –

The remaining molecules from weak to strong by IC50 [1], led by results:

Row | IC50 [1] [nM] | IC50 [2] [nM] | IC50 [4] [nM] | IC50 [6] [nM] | inhibition [8] | inhibition [9] | F [10] [%] | Vdss [11] [L/kg] | AUClast [12] [ng·h/mL] | AUClast [13] [ng·h/mL] | Cmax [14] [ng/mL] | Cmax [15] [ng/mL] | beta t1/2 [16] [h] | beta t1/2 [17] [h] | SMILES | IC50 [3] [nM] | IC50 [5] [nM] | Kd [7] [nM] | inhibition [18] | inhibition [19] | Activity [20] [%]
7 | 52 | 1320 | 1600 | 170 | Active | inactive | 39 | 17.9 | 2650 | 1360 | 3320 | 2030 | 3.54 | 4.9 | Cc1cnc(C#Cc2cc(-c3nn(-c4nc(C(=O)O)cs4)c(CC4CC4)c3Cc3ccc(S(N)(=O)=O)c(F)c3)ccc2F)s1 | 803 | 909 | – | Active | Active | –
8 | 47 | 544 | 547 | 79 | Active | inactive | 106 | 10.3 | 13520 | 2320 | 4770 | 1260 | 10.7 | 5.1 | Cc1ccc(C#Cc2cc(-c3nn(-c4nc(C(=O)O)cs4)c(CC4CC4)c3Cc3ccc(S(N)(=O)=O)c(F)c3)ccc2F)o1 | – | – | – | – | – | –
9 | 36 | 450 | 432 | 168 | Active | inactive | 89 | 12.5 | 10170 | 2280 | 4570 | 2280 | 3.7 | 5 | Cc1ccc(C#Cc2cccc(-c3nn(-c4nc(C(=O)O)cs4)c(CC4CC4)c3Cc3ccc(S(N)(=O)=O)c(F)c3)c2)o1 | 285 | 296 | – | – | – | –
10 | 33 | 937 | 867 | – | Active | inactive | 38 | 13.9 | 3440 | 1820 | 5500 | 1820 | 3.2 | 5.75 | Cc1ncc(C#Cc2cc(-c3nn(-c4nc(C(=O)O)cs4)c(CC4CC4)c3Cc3ccc(S(N)(=O)=O)c(F)c3)ccc2F)s1 | 569 | 488 | – | – | – | –
11 | 24 | 420 | 361 | 106 | Active | inactive | – | – | – | – | – | – | – | – | CCCC#Cc1cc(-c2nn(-c3nc(C(=O)O)cs3)c(CC3CC3)c2Cc2ccc(S(N)(=O)=O)c(F)c2)ccc1F | 833 | 746 | – | Active | Active | –
12 | 11 | 405 | 321 | 126 | Active | inactive | – | – | – | – | – | – | – | – | C/C=C/c1cc(-c2nn(-c3nc(C(=O)O)cs3)c(CC3CC3)c2Cc2ccc(S(N)(=O)=O)c(F)c2)ccc1F | 614 | 528 | – | Active | Active | –
